From PMC5520537 (Antiviral research, 2017)
Like-named read-outs stand apart in the source and are kept apart here.

Experiments:
[1] = tested on: HBV genotype D; assay: HBV replication inhibition assay in HepDES19 cells; type: cell-based, hepatitis B virus; details: for HBV replication inhibition, qualitative screen: 20 μM, plus-polarity DNA; for EC50: read-out: HBV replication inhibition (EC50), 3 days, plus-polarity DNA strand, average ± SD
[2] = target: T1, HBV RNaseH (Hepatitis B virus genotype D subtype ayw, UniProt P03156); details: qualitative; previously reported; ref Cai et al., 2014; cited from earlier work
T1 sequence (P03156 671-832): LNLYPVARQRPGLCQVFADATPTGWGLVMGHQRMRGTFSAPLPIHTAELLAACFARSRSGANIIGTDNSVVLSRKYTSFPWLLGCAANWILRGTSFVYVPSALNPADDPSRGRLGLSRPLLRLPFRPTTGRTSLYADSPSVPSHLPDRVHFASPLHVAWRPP

[3] = target: T1, HBV RNaseH; assay: Molecular beacon fluorescence RNaseH cleavage assay; type: biochemical; details: for Inhibition of HBV RNaseH, Molecular Beacon cleavage assay: qualitative, 0 to 500 μM compound, 2.1 μg HBV RNaseH; for Inhibition in the molecular beacon assay: 2.1 μg purified HBV RNaseH, 0 to 500 μM
[4] = tested on: HepDES19 cells; details: read-out: Toxicity in HepDES19, MTS (CC50); 72 hours; average ± SD
[5] = tested on: HepDES19 cells; details: read-out: Toxicity in HepDES19, NR (CC50); 72 hours; average ± SD
[6] = tested on: HepDES19 cells; details: read-out: Toxicity in HepDES19, LDH (CC50); 72 hours; average ± SD
[7] = tested on: HIV replication; details: read-out: HIV replication inhibition; ref Suchaud et al., 2014; cited from earlier work
[8] = target: T1, HBV RNaseH; assay: Oligonucleotide-directed RNA cleavage assay with purified HBV RNaseH; type: biochemical; details: for Inhibition of HBV RNaseH, Oligonucleotide directed cleavage assay: qualitative, compounds at 100, 60 and 20 μM, 16 previously untested compounds
In short: (§1)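 Enzymes were His-tagged and expressed in E. coli, then nickel-affinity purified. A 32P-labelled RNA annealed to a DNA oligonucleotide was incubated with RNaseH and test compound at 42°C for 90 min. Products were gel-resolved and autoradiographed. Inhibition was scored qualitatively as dose-dependent reduction in substrate degraded.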

[9] = target: T2, huRNaseH1 (Homo sapiens, UniProt O60930); assay: Oligonucleotide-directed cleavage assay with purified huRNaseH1; type: biochemical; details: 100, 60 and 20 μM
T2 sequence (O60930 1-286): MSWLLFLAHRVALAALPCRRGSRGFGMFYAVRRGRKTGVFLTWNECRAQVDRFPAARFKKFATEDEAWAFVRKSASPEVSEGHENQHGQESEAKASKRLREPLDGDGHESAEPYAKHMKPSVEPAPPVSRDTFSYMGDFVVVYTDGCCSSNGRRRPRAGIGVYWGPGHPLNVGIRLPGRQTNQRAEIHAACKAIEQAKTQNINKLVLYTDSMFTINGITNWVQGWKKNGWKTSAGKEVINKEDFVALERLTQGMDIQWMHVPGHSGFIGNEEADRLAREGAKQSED
In short: as §1

[10] = target: HBV polymerase (Hepatitis B virus genotype D subtype ayw, UniProt P03156); assay: Endogenous polymerase reaction; type: biochemical; details: inhibitors at 4X EC50; #138 and #211 at 30 μM; ddTTP […]; 7 hours
Chain of HBV polymerase (P03156 whole entry): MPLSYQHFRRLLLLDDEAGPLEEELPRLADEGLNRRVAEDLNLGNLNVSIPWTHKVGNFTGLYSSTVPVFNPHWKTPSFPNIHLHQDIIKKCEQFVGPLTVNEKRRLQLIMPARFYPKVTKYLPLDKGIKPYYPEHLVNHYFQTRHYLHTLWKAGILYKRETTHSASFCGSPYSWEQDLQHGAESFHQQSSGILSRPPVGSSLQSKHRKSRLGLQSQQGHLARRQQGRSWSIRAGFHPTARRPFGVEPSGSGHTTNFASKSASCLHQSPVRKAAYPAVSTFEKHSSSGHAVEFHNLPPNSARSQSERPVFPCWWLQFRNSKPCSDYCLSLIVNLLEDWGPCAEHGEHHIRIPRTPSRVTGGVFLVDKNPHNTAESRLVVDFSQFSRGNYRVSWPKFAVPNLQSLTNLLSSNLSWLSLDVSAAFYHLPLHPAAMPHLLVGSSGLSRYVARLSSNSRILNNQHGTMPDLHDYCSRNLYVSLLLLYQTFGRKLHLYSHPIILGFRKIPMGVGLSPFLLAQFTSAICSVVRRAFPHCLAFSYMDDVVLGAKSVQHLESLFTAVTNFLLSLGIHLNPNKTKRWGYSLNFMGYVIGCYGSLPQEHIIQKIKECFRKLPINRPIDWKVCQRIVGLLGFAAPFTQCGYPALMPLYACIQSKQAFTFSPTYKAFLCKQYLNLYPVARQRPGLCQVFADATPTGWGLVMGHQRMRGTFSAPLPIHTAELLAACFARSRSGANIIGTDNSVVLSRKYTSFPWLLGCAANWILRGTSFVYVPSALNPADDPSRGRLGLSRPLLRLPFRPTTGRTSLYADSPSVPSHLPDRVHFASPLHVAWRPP

Row | Structure (SMILES) | HBV replication inhibition, qualitative screen [1] | Inhibition of HBV RNaseH, Oligonucleotide directed cleavage assay [2] | Inhibition of HBV RNaseH, Molecular Beacon cleavage assay [3] | CC50 [4] | CC50 [5] | CC50 [6] | Inhibition of HBV RNaseH, Oligonucleotide directed cleavage assay [8] | other results
1 | Cc1cc(C2CCCCC2)n(O)c(=O)c1 [Compound 41, Ciclopirox, reference compound] | − (No inhibition detected at 20 μM) | − (No inhibition detected at 100 μM) |  |  |  |  |  | 
2 | O=C(Nc1ccc2c(c1)C(=O)N(O)C(=O)C2C(=O)NCc1ccc(F)cc1)c1ccccc1 (centres unmarked) [Compound 86] |  | − (No inhibition detected at 100 μM) | − (No inhibition detected at 500 μM) | 99 ± 2 µM | 52 ± 11 µM | > 100 µM |  | TI (therapeutic index, CC50(MTS)/EC50) [1]: 71; EC50 [1]: 1400 ± 300 nM; EC50 [7]: > 21 µM
3 | O=C(NCc1ccc(F)cc1)C1C(=O)N(O)C(=O)c2cc(Cl)ccc21 (centres unmarked) [Compound 87] |  | − (No inhibition detected at 100 μM) | − (No inhibition detected at 500 μM) | 37 ± 17 µM | 24 ± 1 µM | 52 ± 15 µM |  | TI (therapeutic index, CC50(MTS)/EC50) [1]: 8.2; EC50 [1]: 4500 ± 3700 nM
4 | COc1ccc2c(c1)C(=O)N(O)C(=O)C2C(=O)NCc1ccc(F)cc1 (centres unmarked) [Compound 88] |  | − (No inhibition detected at 100 μM) | − (No inhibition detected at 500 μM) | 40 ± 6 µM | 26 ± 2 µM | 57 ± 6 µM |  | TI (therapeutic index, CC50(MTS)/EC50) [1]: 16; EC50 [1]: 2500 ± 500 nM
5 | O=C1CCC(=O)N1O [Compound 139] | − (No inhibition detected at 20 μM) | − (No inhibition detected at 100 μM) |  |  |  |  |  | HBV replication inhibition / activity [1]: inactive
6 | Cc1cc(CC(C)CC(C)(C)C)n(O)c(=O)c1.NCCO (centres unmarked) [Compound 191, Piroctone olamine, reference compound] | − (No inhibition detected at 20 μM) |  |  |  |  |  | − (No inhibition detected at 100 μM) | 
7 | O=c1[nH]c(=O)c2ccccc2[nH]1 [Compound 197, Benzoylene urea] | − (No inhibition detected at 20 μM) |  |  |  |  |  | − (No inhibition detected at 100 μM) | 
8 | Oc1nc2ccccc2nc1O [Compound 198, 2,3-dihydroxy-quinoxaline] | − (No inhibition detected at 20 μM) |  |  |  |  |  | − (No inhibition detected at 100 μM) | 
9 | NN1C(=O)Cc2ccccc2C1=O [Compound 204] | − (No inhibition detected at 20 μM) |  |  |  |  |  | − (No inhibition detected at 100 μM) | HBV replication inhibition / activity [1]: inactive; Inhibition of huRNaseH1 [9]: detectably inhibited
10 | Nc1cccc(=O)[nH]1 [Compound 206] | − (No inhibition detected at 20 μM) |  |  |  |  |  | − (No inhibition detected at 100 μM) | Inhibition of huRNaseH1 [9]: detectably inhibited
11 | CC(=Nc1ccccc1N)c1c(C)cc(=O)n(O)c1O [Compound 208] |  |  | + (Dose-dependent inhibition at ≤500 μM) | 15 ± 7 µM | 13 ± 1 µM | 12 ± 0.1 µM | + (Dose-dependent inhibition at ≤100 μM) | Inhibition of RNA cleavage by the HBV RNaseH ([8]; 100, 60 and 20 μM): inhibited RNA cleavage; Inhibition in the molecular beacon assay [3]: inhibited; Inhibition of huRNaseH1 [9]: did not inhibit; Stability in mouse liver microsomes: stable
12 | Cc1cc(COc2ccc(Oc3ccc(Cl)cc3)cc2)n(O)c(=O)c1 [Compound 211, Rilopirox, reference compound] | − (No inhibition detected at 20 μM) |  | − (No inhibition detected at 500 μM) |  |  |  | − (No inhibition detected at 100 μM) | Inhibition in the molecular beacon assay [3]: had no effect on the rate of substrate degradation; HBV replication inhibition / activity [1]: inactive; Effect on 32P incorporation / HBV DNA elongation in EPR [10]: None of the HBV inhibitors nor the two negative control compounds (#138 and 211) significantly altered incorporation
13 | Cc1cn([C@H]2CC[C@@H](COP(=O)(O)OP(=O)(O)OP(=O)(O)O)O2)c(=O)[nH]c1=O [ddTTP] |  |  |  |  |  |  |  | Effect on 32P incorporation / HBV DNA elongation in EPR [10]: strongly inhibited
